Results from ChEMBL document CHEMBL1157464, “1-[(3-Aryloxy-3-aryl)propyl]-1H-imidazoles, new imidazoles with potent activity against Candida albicans and dermatophytes. Synthesis, structure-activity relationship, and molecular modeling studies” (J Med Chem, 2008).
Values after ≈ are worked out from the molar mass of the structure shown.

System: Candida parapsilosis
Assay: Antifungal activity against Candida parapsilosis ATCC 22019 at 35 degC after 48 hrs by broth microdilution test
Format: functional
Conditions: Lodderomyces parapsilosis, ATCC 22019, 48 h; read-out: MFC
Method in brief: (§1)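 Broth microdilution per NCCLS M27-A2. Stocks in 100% DMSO, diluted in RPMI 1640 with 0.165 M MOPS at pH 7.0; final range 0.25–128 µg/mL. Inoculum 1000–5000 cells/mL from SDA subcultures. […] C. parapsilosis ATCC22019 served as QC strain.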

SMILES | MFC
Cc1ccc(C(CCn2ccnc2)Oc2ccc(C(C)(C)C)cc2)cc1 (configuration not stated) | 16 µg/mL (≈ 45.9 µM)
CC(C)c1ccc(OC(CCn2ccnc2)c2ccc(Cl)cc2)cc1 (configuration not stated) | 32 µg/mL (≈ 90.2 µM)
Clc1ccc(C(CCn2ccnc2)Oc2cc(Cl)cc(Cl)c2)cc1 (configuration not stated) | 4 µg/mL (≈ 10.5 µM)
CCC(C)n1ncn(-c2ccc(N3CCN(c4ccc(OC[C@@H]5CO[C@@](Cn6cncn6)(c6ccc(Cl)cc6Cl)O5)cc4)CC3)cc2)c1=O (some centres not stated) [ITRACONAZOLE] | 0.25 µg/mL (≈ 0.354 µM)
c1ccc(OC(CCn2ccnc2)c2ccccc2)cc1 (configuration not stated) | 32 µg/mL (≈ 115 µM)

Same assay, conditions: Lodderomyces parapsilosis, ATCC 22019, 48 h; read-out: MIC

MIC | SMILES
8 µg/mL (≈ 23 µM) | Cc1ccc(C(CCn2ccnc2)Oc2ccc(C(C)(C)C)cc2)cc1 (configuration not stated)
1 µg/mL (≈ 2.62 µM) | Clc1ccc(C(CCn2ccnc2)Oc2cc(Cl)cc(Cl)c2)cc1 (configuration not stated)
16 µg/mL (≈ 57.5 µM) | c1ccc(OC(CCn2ccnc2)c2ccccc2)cc1 (configuration not stated)

Second part, the compound before the results:

SMILES | MIC
CC(C)c1ccc(OC(CCn2ccnc2)c2ccc(Cl)cc2)cc1 (configuration not stated) | 8 µg/mL (≈ 22.5 µM)
CCC(C)n1ncn(-c2ccc(N3CCN(c4ccc(OC[C@@H]5CO[C@@](Cn6cncn6)(c6ccc(Cl)cc6Cl)O5)cc4)CC3)cc2)c1=O (some centres not stated) [ITRACONAZOLE] | 0.06 µg/mL (≈ 0.085 µM)

System: Arthrodermataceae
Assay: Antifungal activity against dermatophytes at 28 degC after 5 days by broth microdilution test
Conditions: not given

SMILES | MFC90
Cc1ccc(C(CCn2ccnc2)Oc2ccc(C(C)(C)C)cc2)cc1 (configuration not stated) | 16 µg/mL (≈ 45.9 µM)
Clc1ccc(C(CCn2ccnc2)Oc2cc(Cl)cc(Cl)c2)cc1 (configuration not stated) | 16 µg/mL (≈ 41.9 µM)
CCC(C)n1ncn(-c2ccc(N3CCN(c4ccc(OC[C@@H]5CO[C@@](Cn6cncn6)(c6ccc(Cl)cc6Cl)O5)cc4)CC3)cc2)c1=O (some centres not stated) [ITRACONAZOLE] | 2 µg/mL (≈ 2.83 µM)
c1ccc(OC(CCn2ccnc2)c2ccccc2)cc1 (configuration not stated) | 64 µg/mL (≈ 230 µM)

Same assay, conditions: Arthrodermataceae

SMILES | MFC
Cc1ccc(C(CCn2ccnc2)Oc2ccc(C(C)(C)C)cc2)cc1 (configuration not stated) | 14.4 µg/mL (≈ 41.3 µM)
Clc1ccc(C(CCn2ccnc2)Oc2cc(Cl)cc(Cl)c2)cc1 (configuration not stated) | 10 µg/mL (≈ 26.2 µM)
CCC(C)n1ncn(-c2ccc(N3CCN(c4ccc(OC[C@@H]5CO[C@@](Cn6cncn6)(c6ccc(Cl)cc6Cl)O5)cc4)CC3)cc2)c1=O (some centres not stated) [ITRACONAZOLE] | 1.4 µg/mL (≈ 1.98 µM)
c1ccc(OC(CCn2ccnc2)c2ccccc2)cc1 (configuration not stated) | 56.5 µg/mL (≈ 203 µM)

System: Candida albicans
Assay: Antifungal activity against fluconazole-resistant Candida albicans isolated from oropharyngeal or vaginal disease patient after 48 hrs by broth microdilution test
Format: functional
Conditions: not given

SMILES | MIC
CCC(C)n1ncn(-c2ccc(N3CCN(c4ccc(OC[C@@H]5CO[C@@](Cn6cncn6)(c6ccc(Cl)cc6Cl)O5)cc4)CC3)cc2)c1=O (some centres not stated) [ITRACONAZOLE] | 16 µg/mL (≈ 22.7 µM)

System: Arthrodermataceae
Assay: Antifungal activity against dermatophytes at 28 degC after 7 days by broth microdilution test
Format: functional
Conditions: 168 h
Method in brief: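 Ten clinical isolates (two M. canis, five M. gypseum, three T. mentagrophytes) tested by NCCLS M38-A broth microdilution in MOPS-buffered RPMI 1640, pH 7.0, over 0.25–128 µg/mL. Conidial/hyphal suspension from PDA slants (28 °C, 7 days) adjusted to 65–70% transmittance at OD530, then diluted 1:50.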

MIC | MIC50 | MIC90 | SMILES
11.2 µg/mL (≈ 32.1 µM) | 8 µg/mL (≈ 23 µM) | 16 µg/mL (≈ 45.9 µM) | Cc1ccc(C(CCn2ccnc2)Oc2ccc(C(C)(C)C)cc2)cc1 (configuration not stated)
5 µg/mL (≈ 13.1 µM) | 4 µg/mL (≈ 10.5 µM) | 8 µg/mL (≈ 21 µM) | Clc1ccc(C(CCn2ccnc2)Oc2cc(Cl)cc(Cl)c2)cc1 (configuration not stated)
24.1 µg/mL (≈ 86.6 µM) | 16 µg/mL (≈ 57.5 µM) | 32 µg/mL (≈ 115 µM) | c1ccc(OC(CCn2ccnc2)c2ccccc2)cc1 (configuration not stated)

SMILES | MIC | MIC50 | MIC90
CCC(C)n1ncn(-c2ccc(N3CCN(c4ccc(OC[C@@H]5CO[C@@](Cn6cncn6)(c6ccc(Cl)cc6Cl)O5)cc4)CC3)cc2)c1=O (some centres not stated) [ITRACONAZOLE] | 0.14 µg/mL (≈ 0.198 µM) | 0.125 µg/mL (≈ 0.177 µM) | 0.25 µg/mL (≈ 0.354 µM)

System: Candida albicans
Assay: Antifungal activity against Candida albicans ATCC 10261 at 35 degC after 48 to 96 hrs by broth microdilution test
Format: functional
Conditions: not given
Method in brief: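 Minimal fungicidal concentration for Candida. […] MFC is the lowest concentration allowing fewer than two colonies (99% killing).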

SMILES | MFC50 | MFC90
Cc1ccc(C(CCn2ccnc2)Oc2ccc(C(C)(C)C)cc2)cc1 (configuration not stated) | 64 µg/mL (≈ 184 µM) | 64 µg/mL (≈ 184 µM)
CC(C)c1ccc(OC(CCn2ccnc2)c2ccc(Cl)cc2)cc1 (configuration not stated) | 32 µg/mL (≈ 90.2 µM) | 32 µg/mL (≈ 90.2 µM)
Clc1ccc(C(CCn2ccnc2)Oc2cc(Cl)cc(Cl)c2)cc1 (configuration not stated) | 16 µg/mL (≈ 41.9 µM) | 16 µg/mL (≈ 41.9 µM)
CCC(C)n1ncn(-c2ccc(N3CCN(c4ccc(OC[C@@H]5CO[C@@](Cn6cncn6)(c6ccc(Cl)cc6Cl)O5)cc4)CC3)cc2)c1=O (some centres not stated) [ITRACONAZOLE] | >1 µg/mL | >1 µg/mL
c1ccc(OC(CCn2ccnc2)c2ccccc2)cc1 (configuration not stated) | 64 µg/mL (≈ 230 µM) | 128 µg/mL (≈ 460 µM)

Same assay, conditions: Candida albicans, ATCC 10261; read-out: MFC

SMILES | MFC
Cc1ccc(C(CCn2ccnc2)Oc2ccc(C(C)(C)C)cc2)cc1 (configuration not stated) | 58 µg/mL (≈ 166 µM)
CC(C)c1ccc(OC(CCn2ccnc2)c2ccc(Cl)cc2)cc1 (configuration not stated) | 25.5 µg/mL (≈ 71.9 µM)
Clc1ccc(C(CCn2ccnc2)Oc2cc(Cl)cc(Cl)c2)cc1 (configuration not stated) | 16.5 µg/mL (≈ 43.2 µM)
CCC(C)n1ncn(-c2ccc(N3CCN(c4ccc(OC[C@@H]5CO[C@@](Cn6cncn6)(c6ccc(Cl)cc6Cl)O5)cc4)CC3)cc2)c1=O (some centres not stated) [ITRACONAZOLE] | > 1 µg/mL
c1ccc(OC(CCn2ccnc2)c2ccccc2)cc1 (configuration not stated) | 83.2 µg/mL (≈ 299 µM)

System: Candida albicans
Assay: Antifungal activity against Candida albicans ATCC 10261 at 35 degC after 48 hrs by broth microdilution test
Format: functional
Conditions: Candida albicans, ATCC 10261, 48 h; read-out: MIC
Method in brief: as §1

MIC | SMILES
52.1 µg/mL (≈ 150 µM) | Cc1ccc(C(CCn2ccnc2)Oc2ccc(C(C)(C)C)cc2)cc1 (configuration not stated)
7.7 µg/mL (≈ 20.2 µM) | Clc1ccc(C(CCn2ccnc2)Oc2cc(Cl)cc(Cl)c2)cc1 (configuration not stated)
62.7 µg/mL (≈ 225 µM) | c1ccc(OC(CCn2ccnc2)c2ccccc2)cc1 (configuration not stated)

Further lines, the compound ahead of its results:

SMILES | MIC
CC(C)c1ccc(OC(CCn2ccnc2)c2ccc(Cl)cc2)cc1 (configuration not stated) | 18.5 µg/mL (≈ 52.1 µM)
CCC(C)n1ncn(-c2ccc(N3CCN(c4ccc(OC[C@@H]5CO[C@@](Cn6cncn6)(c6ccc(Cl)cc6Cl)O5)cc4)CC3)cc2)c1=O (some centres not stated) [ITRACONAZOLE] | 0.5 µg/mL (≈ 0.709 µM)

Same assay, conditions: Candida albicans, ATCC 10261, 48 h; read-out: MIC50

MIC50 | SMILES
64 µg/mL (≈ 184 µM) | Cc1ccc(C(CCn2ccnc2)Oc2ccc(C(C)(C)C)cc2)cc1 (configuration not stated)
8 µg/mL (≈ 21 µM) | Clc1ccc(C(CCn2ccnc2)Oc2cc(Cl)cc(Cl)c2)cc1 (configuration not stated)
32 µg/mL (≈ 115 µM) | c1ccc(OC(CCn2ccnc2)c2ccccc2)cc1 (configuration not stated)

Second part, the compound before the results:

SMILES | MIC50
CC(C)c1ccc(OC(CCn2ccnc2)c2ccc(Cl)cc2)cc1 (configuration not stated) | 8 µg/mL (≈ 22.5 µM)
CCC(C)n1ncn(-c2ccc(N3CCN(c4ccc(OC[C@@H]5CO[C@@](Cn6cncn6)(c6ccc(Cl)cc6Cl)O5)cc4)CC3)cc2)c1=O (some centres not stated) [ITRACONAZOLE] | 0.5 µg/mL (≈ 0.709 µM)

Same assay, conditions: Candida albicans, ATCC 10261, 48 h; read-out: MIC90

MIC90 | SMILES
64 µg/mL (≈ 184 µM) | Cc1ccc(C(CCn2ccnc2)Oc2ccc(C(C)(C)C)cc2)cc1 (configuration not stated)
16 µg/mL (≈ 41.9 µM) | Clc1ccc(C(CCn2ccnc2)Oc2cc(Cl)cc(Cl)c2)cc1 (configuration not stated)
128 µg/mL (≈ 460 µM) | c1ccc(OC(CCn2ccnc2)c2ccccc2)cc1 (configuration not stated)

Continued, compound first:

SMILES | MIC90
CC(C)c1ccc(OC(CCn2ccnc2)c2ccc(Cl)cc2)cc1 (configuration not stated) | 32 µg/mL (≈ 90.2 µM)
CCC(C)n1ncn(-c2ccc(N3CCN(c4ccc(OC[C@@H]5CO[C@@](Cn6cncn6)(c6ccc(Cl)cc6Cl)O5)cc4)CC3)cc2)c1=O (some centres not stated) [ITRACONAZOLE] | 1 µg/mL (≈ 1.42 µM)

System: Arthrodermataceae
Assay: Antifungal activity against dermatophytes at 28 degC after 48 to 96 hrs by broth microdilution test
Conditions: not given

SMILES | MFC50
Cc1ccc(C(CCn2ccnc2)Oc2ccc(C(C)(C)C)cc2)cc1 (configuration not stated) | 16 µg/mL (≈ 45.9 µM)
Clc1ccc(C(CCn2ccnc2)Oc2cc(Cl)cc(Cl)c2)cc1 (configuration not stated) | 8 µg/mL (≈ 21 µM)
CCC(C)n1ncn(-c2ccc(N3CCN(c4ccc(OC[C@@H]5CO[C@@](Cn6cncn6)(c6ccc(Cl)cc6Cl)O5)cc4)CC3)cc2)c1=O (some centres not stated) [ITRACONAZOLE] | 1 µg/mL (≈ 1.42 µM)
c1ccc(OC(CCn2ccnc2)c2ccccc2)cc1 (configuration not stated) | 64 µg/mL (≈ 230 µM)

System: not listed separately
Assay: Cytotoxicity against human U937 cells assessed as reduction of cell viability after 24 hrs by MTT assay
Format: cell-based, U-937
Conditions: not given
Method in brief: (§2)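 U937 and K562 cells, from ATCC, plated at 5 × 10^4/mL in phenol-red-free RPMI-1640 with 20% FBS and penicillin/streptomycin. Compounds added 2 h later at 25–100 µg/mL, then 24 h at 37 °C. MTT at 1 mg/mL for 3 h, formazan dissolved in isopropanol with 0.1 N HCl, absorbance read at 570 nm. CC50 is the concentration reducing viability by 50% versus the drug-free control.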

SMILES | CC50 at 24 h
CC(C)c1ccc(OC(CCn2ccnc2)c2ccc(Cl)cc2)cc1 (configuration not stated) | 208 µM
Clc1ccc(C(CCn2ccnc2)Oc2cc(Cl)cc(Cl)c2)cc1 (configuration not stated) | 180 µM
c1ccc(OC(CCn2ccnc2)c2ccccc2)cc1 (configuration not stated) | 201 µM

System: not listed separately
Assay: Cytotoxicity against human K562 cells after assessed as reduction of cell viability 24 hrs by MTT assay
Format: cell-based
Conditions: not given
Method in brief: as §2

SMILES | CC50 at 24 h
CC(C)c1ccc(OC(CCn2ccnc2)c2ccc(Cl)cc2)cc1 (configuration not stated) | 138 µM
Clc1ccc(C(CCn2ccnc2)Oc2cc(Cl)cc(Cl)c2)cc1 (configuration not stated) | 135 µM
c1ccc(OC(CCn2ccnc2)c2ccccc2)cc1 (configuration not stated) | 220 µM

System: Candida albicans
Assay: Antifungal activity against fluconazole-sensitive Candida albicans Fe40 at 35 degC after 48 hrs by broth microdilution test
Format: functional
Conditions: not given
Method in brief: as §1

SMILES | MIC
CCC(C)n1ncn(-c2ccc(N3CCN(c4ccc(OC[C@@H]5CO[C@@](Cn6cncn6)(c6ccc(Cl)cc6Cl)O5)cc4)CC3)cc2)c1=O (some centres not stated) [ITRACONAZOLE] | 0.031 µg/mL (≈ 0.0439 µM)
